Results collected from several papers.
Protocols differ between the studies behind these lines.
Target: Serine/threonine-protein kinase haspin (HASPIN, Homo sapiens, UniProt Q8TF76)
One construct used (Q8TF76 1-798): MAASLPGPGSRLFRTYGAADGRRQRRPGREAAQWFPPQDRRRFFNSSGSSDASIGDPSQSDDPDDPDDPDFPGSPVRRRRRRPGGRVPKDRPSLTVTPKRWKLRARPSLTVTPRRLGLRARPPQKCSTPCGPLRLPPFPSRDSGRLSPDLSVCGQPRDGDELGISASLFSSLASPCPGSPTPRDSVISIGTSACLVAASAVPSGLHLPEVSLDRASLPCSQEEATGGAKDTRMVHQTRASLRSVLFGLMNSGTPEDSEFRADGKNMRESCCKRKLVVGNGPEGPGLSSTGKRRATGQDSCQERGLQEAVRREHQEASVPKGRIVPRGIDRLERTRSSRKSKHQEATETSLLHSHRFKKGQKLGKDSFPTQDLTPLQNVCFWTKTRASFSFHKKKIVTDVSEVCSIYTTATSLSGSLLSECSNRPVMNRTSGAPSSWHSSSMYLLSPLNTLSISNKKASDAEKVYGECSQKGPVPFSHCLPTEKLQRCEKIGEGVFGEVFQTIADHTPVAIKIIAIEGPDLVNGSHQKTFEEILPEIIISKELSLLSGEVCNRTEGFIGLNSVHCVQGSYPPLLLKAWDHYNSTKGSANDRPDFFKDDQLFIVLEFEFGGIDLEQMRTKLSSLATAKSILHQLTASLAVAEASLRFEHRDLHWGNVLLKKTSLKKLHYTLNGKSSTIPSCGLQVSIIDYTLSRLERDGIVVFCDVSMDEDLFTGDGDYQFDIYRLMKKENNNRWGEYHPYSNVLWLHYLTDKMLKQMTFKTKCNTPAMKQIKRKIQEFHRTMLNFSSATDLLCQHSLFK

Compound | test | conditions | remaining binding [%]
O=C(Nc1c[nH]nc1C(=O)NC1CCNCC1)c1cc(F)cc(F)c1 | binding, competition with immobilised ligand | 1 µM | 96
CN(C)c1nccc(-c2cnn3ncccc23)n1 | binding | 1 µM | 1.5
C[C@@H](c1ccc(-n2cnc3c(N)ncnc32)cc1)N1CCc2nn(C)c(Cc3ccccc3)c2C1=O | binding, competition with immobilised ligand | 0.1 µM | 79
C[C@H]1CCN(c2nccc(-c3cnn4ncccc34)n2)C1 | binding | 1 µM | 2.1
CCC(=O)N[C@@H]1CC[C@H](C(=O)N(C)c2ccc(-c3nc4ccccc4o3)cc2)C1 | cell-free assay, competition with immobilised ligand | 1 µM | 100
O=C(c1ccc(Nc2ncc(Cl)c(-c3cc4ccccc4s3)n2)cc1)N1CCC(N2CCCC2)CC1 | binding, competition with immobilised ligand | 1 µM | 67
CNC(=O)[C@@H]1CC[C@@H](n2c(-c3ccc4cnccc4c3)nc3ccc(C(=O)NCc4cccc(C(N)=O)c4)cc32)C1 | binding, competition with immobilised ligand | 1 µM | 99
CN(CCCC(F)(F)F)c1nccc(-c2cnn3ncccc23)n1 | binding | 1 µM | 11
CCS(=O)(=O)c1cc2cc(C[C@@](O)(CC(C)(C)c3ccc(F)cc3C(N)=O)C(F)(F)F)[nH]c2cn1 | cell-free assay, competition with immobilised ligand | 1 µM | 80
FC(F)(F)Oc1cccc(-c2cnc3ccc(-c4ccncc4)nn23)c1 | binding, competition with immobilised ligand | 5 µM | 4.6
CCN1CCN(Cc2ccc(C(=O)Nc3ccc(C)c(Oc4ccc5c(c4)CC(=O)N5)c3)cc2C(F)(F)F)CC1 | binding, competition with immobilised ligand | 1 µM | 100
CSc1cccnc1N1CCN(Cc2nc3ccccc3[nH]2)CC1 | cell-free assay, competition with immobilised ligand | 1 µM | 100
F[C@@H]1CCN(c2nccc(-c3cnn4ncccc34)n2)C1 | binding | 1 µM | 15
Nc1ncc2c(n1)-c1c([nH]c3ccc(C#CC4CC4)cc13)CCCC2 | binding, competition with immobilised ligand | 1 µM | 100
O=C1NC(c2ccccn2)Sc2ccccc21 (stereo not shown) | cell-free assay, competition with immobilised ligand | 1 µM | 100
O=C(c1ccc(Nc2nccc(-c3cc4ccccc4s3)n2)cc1)N1CCC(N2CCCC2)CC1 | binding, competition with immobilised ligand | 1 µM | 64
C[C@H](NC(=O)c1cnc2n1[C@](C)(Cc1ccc(C#N)cc1)C(=O)N2c1cc(Cl)c(F)c(Cl)c1)C(=O)NC1(c2ccccn2)CC1 | cell-free assay, competition with immobilised ligand | 1 µM | 100
CN(C)c1nccc(-c2cnc3ncccn23)n1 | binding | 1 µM | 2.8
c1cncc(-c2cccc(Nc3nccc(NC4CCCCC4)n3)c2)c1 | binding, competition with immobilised ligand | 10 µM | 23
Cc1cnc(Nc2ccc(C(=O)N3CCC(N4CCCC4)CC3)cc2)nc1-c1cc2ccccc2s1 | binding, competition with immobilised ligand | 1 µM | 83
C[C@H](c1ccnc(Nc2nc3ccc(-c4cc(N(C)C)ncn4)cc3[nH]2)c1)N1CCN(C(=O)CC(F)(F)F)CC1 | cell-free assay, competition with immobilised ligand | 0.1 µM | 100
N[C@H]1CCN(c2nccc(-c3cnn4ncccc34)n2)C1 | binding | 1 µM | 0.4
